In ChEMBL document CHEMBL1155292, “Synthesis, analgesic and anti-inflammatory activities evaluation of some bi-, tri- and tetracyclic condensed pyrimidines” (Eur J Med Chem, 2009):

Legend:
Assay type in all cases: functional
Rattus norvegicus [1] = assay: Antiinflammatory activity in albino rat assessed as inhibition of carrageenan-induced paw edema at 0.029 mmol/kg, po after 2 hrs relative to control
Outline: (§1)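 Adult albino rats of either sex, 120–150 g, six per group. Compounds at 0.029 mmol/kg suspended in saline with a few drops of Tween 80 and given by oral stomach tube. After 1 h, 0.1 ml of freshly prepared 1% carrageenan in saline injected subplantar into the right hind paw. Paw thickness measured at 1–4 h; % edema inhibition versus control; mean ± SEM; ANOVA.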

Rattus norvegicus [2] = assay: Antiinflammatory activity in albino rat assessed as inhibition of carrageenan-induced paw edema at 0.029 mmol/kg, po after 3 hrs relative to control; outline: as §1
Rattus norvegicus [3] = assay: Antiinflammatory activity in albino rat assessed as inhibition of carrageenan-induced paw edema at 0.029 mmol/kg, po after 4 hrs relative to control; outline: as §1
Mus musculus = assay: Analgesic activity in albino mouse assessed as decrease in acetic acid-induced writhing at 10 mg/kg, po administered 1 hr prior to acetic acid challenge relative to control
Outline: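 Albino mice of either sex, 18–22 g, six per group. Test agents suspended in saline with a few drops of Tween 80 and given by oral stomach tube; controls handled identically without drug. After 1 h, 0.3 ml of 1% acetic acid ip. Writhing contractions counted for 30 min, starting 5 min after injection. % protection versus control mean; mean ± SEM; one-way ANOVA with post hoc test.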

Rattus norvegicus [4] = assay: Antiinflammatory activity in albino rat assessed as inhibition of carrageenan-induced paw edema at 0.029 mmol/kg, po after 1 hr relative to control; outline: as §1

Compound: COc1ccc2c(c1)c(CC(=O)O)c(C)n2C(=O)c1ccc(Cl)cc1 [INDOMETHACIN]
- inhibition in vivo at 29 µmol/kg (Rattus norvegicus [1]): 35.5%
- inhibition in vivo at 29 µmol/kg (Rattus norvegicus [2]): 30.9%
- inhibition in vivo at 29 µmol/kg (Rattus norvegicus [3]): 27.3%
- inhibition in vivo at 10 mg/kg (Mus musculus): 71.6%
- inhibition in vivo at 29 µmol/kg (Rattus norvegicus [4]): 47.2%
